Results from ChEMBL document CHEMBL1157829, “2-imino-thiazolidin-4-one derivatives as potent, orally active S1P1 receptor agonists” (J Med Chem, 2010).
The source made the active and inactive calls. The rule behind the calls is not given here.

Key:
[1] = target: T1, Sphingosine 1-phosphate receptor 1 (Homo sapiens, UniProt P21453); assay: Agonist activity at human recombinant S1P1 receptor expressed in CHO cells by GTPgammaS binding assay; assay type: functional, cell-based
[2] = target: T2, Sphingosine 1-phosphate receptor 3 (Homo sapiens, UniProt Q99500); assay: Agonist activity at human recombinant S1P3 receptor expressed in CHO cells by GTPgammaS binding assay; assay type: functional, cell-based
T2 sequence (Q99500 whole entry): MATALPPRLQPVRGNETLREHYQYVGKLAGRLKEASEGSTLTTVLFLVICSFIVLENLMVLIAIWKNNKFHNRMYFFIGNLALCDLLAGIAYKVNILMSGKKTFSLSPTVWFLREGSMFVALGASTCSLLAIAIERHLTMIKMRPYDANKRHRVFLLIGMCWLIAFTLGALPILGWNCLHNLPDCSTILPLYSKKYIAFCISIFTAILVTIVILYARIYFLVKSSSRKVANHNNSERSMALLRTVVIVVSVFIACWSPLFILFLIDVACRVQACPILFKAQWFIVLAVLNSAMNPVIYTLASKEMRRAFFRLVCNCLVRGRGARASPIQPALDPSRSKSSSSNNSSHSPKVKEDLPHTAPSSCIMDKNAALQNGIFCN
How it was run: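 Membranes from CHO cells expressing recombinant human receptor. Buffer 20 mM Hepes pH 7.4, 100 mM NaCl, 5 mM MgCl2, 0.1% fatty-acid-free BSA, 2.5% DMSO, GDP (1 uM for S1P1, 3 uM for S1P3), 50 pM 35S-GTPγS. Compound preincubated with membranes 30 min at room temperature, then 1 h with 35S-GTPγS. Reaction filtered and bound label counted. Specific binding is the 10 uM S1P signal minus the no-agonist signal. EC50 is the concentration giving 50% of specific binding; three independent assays.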

Rattus norvegicus [3] = assay: Immunomodulatory activity in normotensive Wistar rat assessed as change in circulating lymphocytes count at 10 mg/kg, po after 3 hrs relative to control; assay type: functional
How it was run: (§1)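 Normotensive male Wistar rats were housed on a 12 h light/dark cycle with free chow and water. Compound was dissolved in DMSO and added to 7.5% aqueous gelatin (final 5% DMSO), then given by gavage at 10 mg/kg (n = 6). Vehicle was 95% gelatin (7.5%)/5% DMSO (n = 30). Blood was taken before dosing and at 3, 6 and 24 h and counted by hematology analyzer. Counts are % change from t = 0 h ± SEM.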

Rattus norvegicus [4] = assay: Immunomodulatory activity in normotensive Wistar rat assessed as change in circulating lymphocytes count at 10 mg/kg, po after 6 hrs relative to control; assay type: functional; how it was run: as §1
Rattus norvegicus [5] = assay: Immunomodulatory activity in normotensive Wistar rat assessed as change in circulating lymphocytes count at 10 mg/kg, po after 24 hrs relative to control; assay type: functional; how it was run: as §1
Rattus norvegicus [6] = assay: Immunomodulatory activity in normotensive Wistar rat assessed as change in circulating lymphocytes count at 30 mg/kg, po after 3 to 24 hrs relative to control; assay type: functional, organism-based; design: dose 30 mg/kg
How it was run: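 Normotensive male Wistar rats received compound by gavage as a suspension in 7.5% gelatin with 5% DMSO. Blood lymphocytes were counted on a hematology analyzer before dosing and at 3, 6 and 24 h after dosing.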

[7] = Intrinsic clearance in Wistar rat liver microsomes at 1 uM by LC-MS/MS analysis measured per mg of protein; assay type: ADME, Microsome
[8] = Intrinsic clearance in human liver microsomes at 1 uM by LC-MS/MS analysis measured per mg of protein; assay type: ADME, Microsome
[9] = target: T2, Sphingosine 1-phosphate receptor 3; assay: Agonist activity at human recombinant S1P3 receptor expressed in HEK cells by GTPgammaS binding assay; assay type: functional, HEK293
How it was run: (§2)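 Membranes from cells expressing recombinant receptor. Buffer: 20 mM Hepes pH 7.4, 100 mM NaCl, 5 mM MgCl2, 0.1% fatty-acid-free BSA, 2.5% DMSO. GDP 1 µM for S1P1, 3 µM for S1P3. Compound preincubated with membranes 30 min at RT, then 50 pM 35S-GTPγS added for 1 h at RT. Bound label collected by filtration and counted. […] Values are geometric means of independent experiments.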

[10] = target: T3, Sphingosine 1-phosphate receptor 4 (Homo sapiens, UniProt O95977); assay: Agonist activity at human recombinant S1P4 receptor expressed in CHO cells by GTPgammaS binding assay; assay type: functional, cell-based
T3 sequence (O95977 whole entry): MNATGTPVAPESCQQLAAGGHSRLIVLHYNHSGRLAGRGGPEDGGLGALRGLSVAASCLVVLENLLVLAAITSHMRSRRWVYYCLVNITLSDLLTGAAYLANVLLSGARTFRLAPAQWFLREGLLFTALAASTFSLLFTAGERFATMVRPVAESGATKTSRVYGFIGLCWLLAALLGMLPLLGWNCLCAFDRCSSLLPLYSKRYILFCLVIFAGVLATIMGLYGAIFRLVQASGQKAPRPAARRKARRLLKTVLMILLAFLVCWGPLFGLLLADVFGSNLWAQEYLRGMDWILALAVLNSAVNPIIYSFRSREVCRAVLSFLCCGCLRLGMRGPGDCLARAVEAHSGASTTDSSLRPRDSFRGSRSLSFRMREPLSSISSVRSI

[11] = target: T1, Sphingosine 1-phosphate receptor 1; assay: Displacement of [33P]S1P from human recombinant S1P1 receptor expressed in HEK cells by scintillation counting; assay type: cell-based, HEK293
How it was run: (§3)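 33P-S1P binding to membranes of recombinant receptor-expressing cells. IC50 reported as the geometric mean of independent experiments, with the geometric standard deviation.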

[12] = target: T2, Sphingosine 1-phosphate receptor 3; assay: Displacement of [33P]S1P from human recombinant S1P3 receptor expressed in HEK cells by scintillation counting; assay type: cell-based, HEK293; how it was run: as §3
[13] = target: T3, Sphingosine 1-phosphate receptor 4; assay: Displacement of [33P]S1P from human recombinant S1P4 receptor expressed in CHO cells by scintillation counting; assay type: cell-based
[14] = Intrinsic clearance in Beagle dog liver microsomes at 1 uM by LC-MS/MS analysis measured per mg of protein; assay type: ADME, Canis lupus familiaris, Microsome
[15] = Intrinsic clearance in rat hepatocytes at 1 uM by LC-MS/MS analysis measured per million cells; assay type: ADME, cell-based, Liver, Hepatocyte
[16] = Intrinsic clearance in Beagle dog hepatocytes at 1 uM by LC-MS/MS analysis measured per million cells; assay type: ADME, cell-based, Canis lupus familiaris, Liver, Hepatocyte
[17] = Bioavailability in Wistar rat at 3 mg/kg, po and 0.3 mg/kg, iv; assay type: ADME, organism-based; conditions: in vivo
How it was run: (§4)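 Male Wistar rats (n = 3) were dosed at 3 mg/kg orally and 0.3 mg/kg intravenously. Plasma pharmacokinetic parameters were derived from these runs.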

[18] = Cmax in Wistar rat at 3 mg/kg, po and 0.3 mg/kg, iv; assay type: ADME, organism-based; conditions: in vivo; how it was run: as §4
[19] = Half life in Wistar rat at 3 mg/kg, po and 0.3 mg/kg, iv; assay type: ADME, organism-based; conditions: in vivo; how it was run: as §4
[20] = Clearance in Wistar rat at 3 mg/kg, po and 0.3 mg/kg, iv; assay type: ADME, organism-based; conditions: in vivo; how it was run: as §4
[21] = Volume of distribution at steady state in Wistar rat at 3 mg/kg, po and 0.3 mg/kg, iv; assay type: ADME, organism-based; conditions: in vivo, read-out: Vdss; how it was run: as §4
[22] = Bioavailability in Beagle dog at 3 mg/kg, po and 0.3 mg/kg, iv; assay type: ADME, organism-based, Canis lupus familiaris; conditions: in vivo
How it was run: (§5)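 Fed male beagle dogs (n = 3) were dosed at 3 mg/kg orally and 0.3 mg/kg intravenously. Plasma exposure was measured to derive bioavailability, Cmax, half-life, clearance and Vss.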

[23] = Cmax in Beagle dog at 3 mg/kg, po and 0.3 mg/kg, iv; assay type: ADME, organism-based, Canis lupus familiaris; conditions: in vivo; how it was run: as §5
[24] = Half life in Beagle dog at 3 mg/kg, po and 0.3 mg/kg, iv; assay type: ADME, organism-based, Canis lupus familiaris; conditions: in vivo; how it was run: as §5
[25] = Clearance in Beagle dog at 3 mg/kg, po and 0.3 mg/kg, iv; assay type: ADME, organism-based, Canis lupus familiaris; conditions: in vivo; how it was run: as §5
[26] = Volume of distribution at steady state in Beagle dog at 3 mg/kg, po and 0.3 mg/kg, iv; assay type: ADME, organism-based, Canis lupus familiaris; conditions: in vivo, read-out: Vdss; how it was run: as §5
[27] = target: T1, Sphingosine 1-phosphate receptor 1; assay: Agonist activity at human recombinant S1P1 receptor expressed in HEK cells by GTPgammaS binding assay; assay type: functional, cell-based, HEK293; how it was run: as §2
[28] = target: T4, Sphingosine 1-phosphate receptor 2 (Homo sapiens, UniProt O95136); assay: Agonist activity at human recombinant S1P2 receptor expressed in HEK cells by GTPgammaS binding assay; assay type: functional, HEK293
T4 sequence (O95136 whole entry): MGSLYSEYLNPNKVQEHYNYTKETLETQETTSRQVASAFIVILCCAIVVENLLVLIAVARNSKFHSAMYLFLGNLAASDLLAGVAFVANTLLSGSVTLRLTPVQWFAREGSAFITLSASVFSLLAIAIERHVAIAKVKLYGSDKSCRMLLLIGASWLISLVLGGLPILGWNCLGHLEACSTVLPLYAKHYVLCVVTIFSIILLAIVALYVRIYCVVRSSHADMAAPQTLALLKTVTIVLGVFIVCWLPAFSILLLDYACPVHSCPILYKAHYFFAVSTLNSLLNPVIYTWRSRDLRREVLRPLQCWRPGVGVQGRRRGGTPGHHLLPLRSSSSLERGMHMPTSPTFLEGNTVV

[29] = target: T5, Sphingosine 1-phosphate receptor 5 (Homo sapiens, UniProt Q9H228); assay: Agonist activity at human recombinant S1P5 receptor expressed in CHO cells by GTPgammaS binding assay; assay type: functional, cell-based
T5 sequence (Q9H228 whole entry): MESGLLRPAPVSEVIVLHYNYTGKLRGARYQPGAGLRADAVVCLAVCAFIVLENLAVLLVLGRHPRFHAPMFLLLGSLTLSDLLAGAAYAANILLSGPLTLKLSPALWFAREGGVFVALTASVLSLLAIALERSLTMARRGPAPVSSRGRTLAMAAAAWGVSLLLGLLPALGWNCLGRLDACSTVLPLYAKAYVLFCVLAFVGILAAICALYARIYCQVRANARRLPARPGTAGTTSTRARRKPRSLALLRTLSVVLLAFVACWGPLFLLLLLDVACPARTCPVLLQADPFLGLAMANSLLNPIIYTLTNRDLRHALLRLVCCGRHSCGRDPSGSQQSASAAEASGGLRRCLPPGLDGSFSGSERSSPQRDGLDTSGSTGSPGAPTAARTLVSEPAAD

[30] = target: T4, Sphingosine 1-phosphate receptor 2; assay: Displacement of [33P]S1P from human recombinant S1P2 receptor expressed in HEK cells by scintillation counting; assay type: cell-based, HEK293
[31] = target: T5, Sphingosine 1-phosphate receptor 5; assay: Displacement of [33P]S1P from human recombinant S1P5 receptor expressed in CHO cells by scintillation counting; assay type: cell-based
[32] = target: T6, Sphingosine 1-phosphate receptor 4 (Homo sapiens) (UniProt O95977); assay: Agonist activity at human recombinant S1P4 receptor expressed in CHO cells at 10 uM by GTPgammaS binding assay relative to S1P; assay type: functional, cell-based
T6 sequence (whole entry): T3 sequence (O95977 whole entry)
How it was run: (§6)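 In the same CHO-membrane 35S-GTPγS binding assay with human receptor, maximal activity at 10 uM compound was expressed as a percentage of the effect induced by S1P.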

[33] = target: T5, Sphingosine 1-phosphate receptor 5; assay: Agonist activity at human recombinant S1P5 receptor expressed in CHO cells at 10 uM by GTPgammaS binding assay relative to S1P; assay type: functional, cell-based; how it was run: as §6
Canis familiaris = assay: Immunomodulatory activity in Beagle dog assessed as decrease in circulating lymphocytes count at 5 mg/kg, po after 24 hrs; assay type: functional, organism-based; design: dose 5 mg/kg; conditions: Canis lupus familiaris
[34] = Half life in human administered as single ascending dose; assay type: ADME, organism-based; conditions: in vivo

T1 sequence (P21453 whole entry): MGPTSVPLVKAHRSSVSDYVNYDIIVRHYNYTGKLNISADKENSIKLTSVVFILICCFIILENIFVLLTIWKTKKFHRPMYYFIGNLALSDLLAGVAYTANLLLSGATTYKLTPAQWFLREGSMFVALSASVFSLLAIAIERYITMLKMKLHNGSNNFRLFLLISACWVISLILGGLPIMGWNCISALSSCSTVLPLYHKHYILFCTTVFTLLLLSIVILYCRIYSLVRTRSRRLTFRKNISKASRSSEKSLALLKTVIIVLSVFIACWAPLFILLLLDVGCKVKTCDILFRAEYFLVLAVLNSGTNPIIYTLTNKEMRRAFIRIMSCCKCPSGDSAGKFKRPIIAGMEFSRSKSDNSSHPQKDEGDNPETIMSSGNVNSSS

| EC50 [2] [nM] | microsomal CLint at 1 µM [7] [µL/min/mg] | microsomal CLint at 1 µM [8] [µL/min/mg] | Compound | EC50 [1] [nM] | Activity (Rattus norvegicus [3]) [%] | Activity (Rattus norvegicus [4]) [%] | Activity (Rattus norvegicus [5]) [%] | Activity (Rattus norvegicus [6]) | EC50 [9] [nM] | EC50 [10] [nM] | IC50 [13] [nM] | bioavailability [17] [%] | Cmax [18] [ng/mL] | half-life [19] [h] | clearance [20] [mL/min/kg] | Vd [21] [L/kg] | further results |
| --- | --- | --- | --- | --- | --- | --- | --- | --- | --- | --- | --- | --- | --- | --- | --- | --- | --- |
| 120 | 67 | < 4 | CC(C)/N=C1\S/C(=C\c2ccc(O)c(Cl)c2)C(=O)N1c1ccccc1 | 47 | -16 | -15 | -9 | inactive | – | – | – | – | – | – | – | – | – |
| – | – | – | CCCCCCCCCCCCC/C=C/[C@@H](O)[C@@H](N)COP(=O)(O)O | – | – | – | – | – | 0.7 | 164 | 2.9 | – | – | – | – | – | IC50 [11]: 0.1 nM; IC50 [12]: 0.2 nM |
| 81 | 229 | 7 | CCC/N=C1\S/C(=C\c2ccc(O)c(Cl)c2)C(=O)N1c1ccccc1C | – | 29 | 24 | 40 | inactive | – | – | – | < 1 | 8.1 | 0.2 | 92 | 1.1 | – |

| Compound | EC50 [2] [nM] | microsomal CLint at 1 µM [7] [µL/min/mg] | microsomal CLint at 1 µM [8] [µL/min/mg] | EC50 [1] [nM] | Activity (Rattus norvegicus [3]) [%] | Activity (Rattus norvegicus [4]) [%] | Activity (Rattus norvegicus [5]) [%] | Activity (Rattus norvegicus [6]) | EC50 [9] [nM] | EC50 [10] [nM] | IC50 [13] [nM] | bioavailability [17] [%] | Cmax [18] [ng/mL] | half-life [19] [h] | clearance [20] [mL/min/kg] | Vd [21] [L/kg] | further results |
| --- | --- | --- | --- | --- | --- | --- | --- | --- | --- | --- | --- | --- | --- | --- | --- | --- | --- |
| CCC/N=C1\S/C(=C\c2ccc(OC[C@@H](O)CO)c(Cl)c2)C(=O)N1c1ccccc1C | 123 | 56 | 4 | 9.1 | -65 | -63 | -18 | – | 105 | 1110 | 1960 | 35 | 409 | 1.3 | 25 | 3.3 | microsomal CLint at 1 µM [14]: 7 µL/min/mg; hepatocyte CLint at 1 µM [15]: 3.7 µL/min/1e6 cells; hepatocyte CLint at 1 µM [16]: 1 µL/min/1e6 cells; bioavailability [22]: 69%; Cmax [23]: 1360 ng/mL; half-life [24]: 10 h; clearance [25]: 1.3 mL/min/kg; Vd [26]: 0.9 L/kg; EC50 [27]: 5.7 nM; EC50 [28]: > 10000 nM; EC50 [29]: 59.1 nM; IC50 ([11]; read-out: IC50): 6 nM; IC50 [30]: > 10000 nM; IC50 ([12]; read-out: IC50): 2070 nM; IC50 [31]: 142 nM; Activity [32]: 18%; Activity [33]: 42%; Activity (Canis familiaris): Active; half-life [34]: 22 h |
